Among the data in article PMC7138392 (Industrial Crops and Products, 2019) are CC50 values, retold here.

SMILES strings stand for the structures.

This data set is described as follows: Cytotoxicity in MDCK cells. The format is cell-based, Canine. The following applies: dog. In a few lines:
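MDCK cells (1 × 10^5/well) grown 24 h at 37 °C, 5% CO2, then washed twice with PBS pH 7.20. Exposed to test compound at 100 to 3.12 μM in p-MEM for 72 h at 37 °C, 5% CO2. Fixed, stained with 0.40% crystal violet in methanol, A490 read. Viability expressed relative to untreated cell control; CC50 by regression. Triplicate.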

The CC50 is the concentration at which the toxic effect on the cells reaches its halfway point. `CCC(CC)O[C@@H]1C=C(C(=O)O)C[C@H](N)[C@H]1NC(C)=O` [OC, Oseltamivir carboxylate] displayed a CC50 at 72 h greater than 100 µM.
